Measured values reported in ChEMBL document CHEMBL5724801, “EUbOPEN Chemogenomics Library - Multiplex” (2024).
Several values for one entry are separate records, joined by “and”; a condition that tells them apart may be missing. Equal values may be shown once.

Key:
U2OS = assay: Multiplex assay against U2OS; assay type: toxicity, cell-based; details: human
Method in brief: (§1)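 With compound added, live cells were imaged on a CQ1 microscope at 37°C and 5% CO2; staining with Hoechst33342, BioTracker Green Microtubule Cytoskeleton Dye, MitoTracker Red and Annexin V Alexa Fluor 680 had been done at seeding. The CellPathfinder machine-learning gating scheme split cells into Hoechst high-intensity objects or normal cells, normal cells into healthy, pyknosed or fragmented nuclei, and pyknosed cells into mitotic or apoptotic. The tubulin, mitochondrial-mass and membrane-permeability phenotypes are per cents of healthy-nucleus cells.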

HEK-293T = assay: Multiplex assay against HEK293T; assay type: toxicity, cell-based; details: human; method in brief: as §1
[1] = 12 h, 1 µM, compound concentration 1 uM
[2] = 12 h, 10 µM, compound concentration 10 uM
[3] = 24 h, 1 µM, compound concentration 1 uM
[4] = 24 h, 10 µM, compound concentration 10 uM
[5] = 48 h, 1 µM, compound concentration 1 uM
[6] = 48 h, 10 µM, compound concentration 10 uM

`CN(C)C/C=C/C(=O)Nc1ccc(C(=O)N2CCCC(Nc3ncc(Cl)c(-c4c[nH]c5ccccc45)n3)C2)cc1` (stereo not drawn) was tested, and the “Population Apoptotic (%)” value (U2OS; [1]) was 77% and 83%, the “Population Fragmented Nuclei (%)” value (U2OS; [1]) was 31% and 18% and the “Population Healthy Nuclei (%)” value (U2OS; [1]) was 60% and 77%. For the same molecule, the “Population Hoechst High Intensity Objects (%)” value (U2OS; [1]) was 2% and 0%, the “Population Membrane Permeable-Phenotype (%)” value (U2OS; [1]) was 5% and 6% and the “Population Mitochondria Different-Phenotype (%)” value (U2OS; [1]) was 3% and 5%. The “Population Mitotic Cells (%)” value (U2OS; [1]) was 22% and 16%, the “Population Normal (%)” value (U2OS; [1]) was 97% and 99% and the “Population Pyknosed Nuclei (%)” value (U2OS; [1]) was 8% and 4%. For the same molecule, the “Population Tubulin-Different-Phenotype (%)” value (U2OS; [1]) was 4% and 8%, the “Total Cell Count” value (U2OS; [1]) was 228 and 139 and the “Population Apoptotic (%)” value (U2OS; [2]) was 80% and 75%. For the same molecule, the “Population Fragmented Nuclei (%)” value (U2OS; [2]) was 31% and 25%, the “Population Healthy Nuclei (%)” value (U2OS; [2]) was 47% and 54% and the “Population Hoechst High Intensity Objects (%)” value (U2OS; [2]) was 5% and 2%. The “Population Membrane Permeable-Phenotype (%)” value (U2OS; [2]) was 33% and 23%, the “Population Mitochondria Different-Phenotype (%)” value (U2OS; [2]) was 40% and 42% and the “Population Mitotic Cells (%)” value (U2OS; [2]) was 20% and 25%. For the same molecule, the “Population Normal (%)” value (U2OS; [2]) was 94% and 97%, the “Population Pyknosed Nuclei (%)” value (U2OS; [2]) was 20% and the “Population Tubulin-Different-Phenotype (%)” value (U2OS; [2]) was 49% and 37%. For the same molecule, the “Total Cell Count” value (U2OS; [2]) was 233 and 121, the “Population Apoptotic (%)” value (U2OS; [3]) was 93% and 100% and the “Population Fragmented Nuclei (%)” value (U2OS; [3]) was 34% and 21%. The “Population Healthy Nuclei (%)” value (U2OS; [3]) was 53% and 67%, the “Population Hoechst High Intensity Objects (%)” value (U2OS; [3]) was 2% and 0% and the “Population Membrane Permeable-Phenotype (%)” value (U2OS; [3]) was 7% and 8%. For the same molecule, the “Population Mitochondria Different-Phenotype (%)” value (U2OS; [3]) was 2%, the “Population Mitotic Cells (%)” value (U2OS; [3]) was 6% and 0% and the “Population Normal (%)” value (U2OS; [3]) was 97% and 99%. The “Population Pyknosed Nuclei (%)” value (U2OS; [3]) was 11%, the “Population Tubulin-Different-Phenotype (%)” value (U2OS; [3]) was 6% and 5% and the “Total Cell Count” value (U2OS; [3]) was 271 and 164. For the same molecule, the “Population Apoptotic (%)” value (U2OS; [4]) was 87% and 97%, the “Population Fragmented Nuclei (%)” value (U2OS; [4]) was 39% and 31% and the “Population Healthy Nuclei (%)” value (U2OS; [4]) was 35%. The “Population Hoechst High Intensity Objects (%)” value (U2OS; [4]) was 9% and 5%, the “Population Membrane Permeable-Phenotype (%)” value (U2OS; [4]) was 22% and 21% and the “Population Mitochondria Different-Phenotype (%)” value (U2OS; [4]) was 33% and 28%. The “Population Mitotic Cells (%)” value (U2OS; [4]) was 12% and 2%, the “Population Normal (%)” value (U2OS; [4]) was 90% and 94% and the “Population Pyknosed Nuclei (%)” value (U2OS; [4]) was 25% and 32%. For the same molecule, the “Population Tubulin-Different-Phenotype (%)” value (U2OS; [4]) was 29% and 17%, the “Total Cell Count” value (U2OS; [4]) was 239 and 135 and the “Population Apoptotic (%)” value (U2OS; [5]) was 94% and 96%. The “Population Fragmented Nuclei (%)” value (U2OS; [5]) was 29% and 10%, the “Population Healthy Nuclei (%)” value (U2OS; [5]) was 60% and 77% and the “Population Hoechst High Intensity Objects (%)” value (U2OS; [5]) was 3%. For the same molecule, the “Population Membrane Permeable-Phenotype (%)” value (U2OS; [5]) was 10% and 3%, the “Population Mitochondria Different-Phenotype (%)” value (U2OS; [5]) was 3% and the “Population Mitotic Cells (%)” value (U2OS; [5]) was 5% and 3%. For the same molecule, the “Population Normal (%)” value (U2OS; [5]) was 96%, the “Population Pyknosed Nuclei (%)” value (U2OS; [5]) was 10% and 12% and the “Population Tubulin-Different-Phenotype (%)” value (U2OS; [5]) was 5% and 3%. The “Total Cell Count” value (U2OS; [5]) was 339 and 221, the “Population Apoptotic (%)” value (U2OS; [6]) was 100% and the “Population Fragmented Nuclei (%)” value (U2OS; [6]) was 50%. For the same molecule, the “Population Healthy Nuclei (%)” value (U2OS; [6]) was 17% and 18%, the “Population Hoechst High Intensity Objects (%)” value (U2OS; [6]) was 15% and 9% and the “Population Membrane Permeable-Phenotype (%)” value (U2OS; [6]) was 47% and 26%. For the same molecule, the “Population Mitochondria Different-Phenotype (%)” value (U2OS; [6]) was 27% and 19%, the “Population Mitotic Cells (%)” value (U2OS; [6]) was 0% and the “Population Normal (%)” value (U2OS; [6]) was 84% and 90%. The “Population Pyknosed Nuclei (%)” value (U2OS; [6]) was 32% and 31%, the “Population Tubulin-Different-Phenotype (%)” value (U2OS; [6]) was 38% and 23% and the “Total Cell Count” value (U2OS; [6]) was 251 and 157. For the same molecule, the “Population Apoptotic (%)” value (HEK-293T; [1]) was 46% and 63%, the “Population Fragmented Nuclei (%)” value (HEK-293T; [1]) was 8% and 6% and the “Population Healthy Nuclei (%)” value (HEK-293T; [1]) was 55% and 64%. The “Population Hoechst High Intensity Objects (%)” value (HEK-293T; [1]) was 30% and 23%, the “Population Membrane Permeable-Phenotype (%)” value (HEK-293T; [1]) was 0% and the “Population Mitochondria Different-Phenotype (%)” value (HEK-293T; [1]) was 87% and 89%. For the same molecule, the “Population Mitotic Cells (%)” value (HEK-293T; [1]) was 53% and 36%, the “Population Normal (%)” value (HEK-293T; [1]) was 69% and 76% and the “Population Pyknosed Nuclei (%)” value (HEK-293T; [1]) was 35% and 29%. For the same molecule, the “Population Tubulin-Different-Phenotype (%)” value (HEK-293T; [1]) was 69% and 70%, the “Total Cell Count” value (HEK-293T; [1]) was 227 and 231 and the “Population Apoptotic (%)” value (HEK-293T; [2]) was 62% and 77%. The “Population Fragmented Nuclei (%)” value (HEK-293T; [2]) was 12% and 7%, the “Population Healthy Nuclei (%)” value (HEK-293T; [2]) was 57% and 64% and the “Population Hoechst High Intensity Objects (%)” value (HEK-293T; [2]) was 35% and 29%. For the same molecule, the “Population Membrane Permeable-Phenotype (%)” value (HEK-293T; [2]) was 0%, the “Population Mitochondria Different-Phenotype (%)” value (HEK-293T; [2]) was 95% and the “Population Mitotic Cells (%)” value (HEK-293T; [2]) was 37% and 22%. The “Population Normal (%)” value (HEK-293T; [2]) was 64% and 70%, the “Population Pyknosed Nuclei (%)” value (HEK-293T; [2]) was 30% and 28% and the “Population Tubulin-Different-Phenotype (%)” value (HEK-293T; [2]) was 79% and 81%. For the same molecule, the “Total Cell Count” value (HEK-293T; [2]) was 269 and 181, the “Population Apoptotic (%)” value (HEK-293T; [3]) was 72% and 74% and the “Population Fragmented Nuclei (%)” value (HEK-293T; [3]) was 15% and 9%. For the same molecule, the “Population Healthy Nuclei (%)” value (HEK-293T; [3]) was 62% and 67%, the “Population Hoechst High Intensity Objects (%)” value (HEK-293T; [3]) was 27% and 26% and the “Population Membrane Permeable-Phenotype (%)” value (HEK-293T; [3]) was 0%. For the same molecule, the “Population Mitochondria Different-Phenotype (%)” value (HEK-293T; [3]) was 85% and 89%, the “Population Mitotic Cells (%)” value (HEK-293T; [3]) was 27% and 25% and the “Population Normal (%)” value (HEK-293T; [3]) was 72% and 73%. The “Population Pyknosed Nuclei (%)” value (HEK-293T; [3]) was 22% and 23% and the “Population Tubulin-Different-Phenotype (%)” value (HEK-293T; [3]) was 74% and 70%.
